This is a sample that favours compounds with a hit; in the whole collection about 1.9% have one here.
Rpn11 block: Rpn11 (human) deubiquitinase inhibition; O00487; human 26S proteasome, Ub4-pepOG fluorescence polarization; 20S core pre-blocked with epoxomicin; inhibition, % at 20 µM; 360,000 tested, 0.59% active; AID 588493;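 active means inhibition at 20 µM, scaled to each plate's controls, above about 33%, limit read from the data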
ABHD5 PLIN5 PPI: ABHD5-PLIN5 protein interaction inhibition; 360,000 tested, 0.78% active; AID 602281; Split G. princeps luciferase complementation, luminescence, 4 h; Q00G26+Q8WTS1; inhibition, % at 4 µM;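 active means inhibition above the mean inhibition across every tested compound plus 3 SD, cut at about 22% in these data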;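 further: 0% = DMSO only wells and the 100% control is not disclosed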
Rin1-Abl PPI inh: human Rin1-Abl interaction inhibition; TR-FRET Rin1/Abl binding, biochemical; inhibition, % at 7.35 µM; 360,000 tested, 0.4% active; in the data active means inhibition above about 5%, passing the limit was not always enough
Target sequence (P00519 whole entry, looked up): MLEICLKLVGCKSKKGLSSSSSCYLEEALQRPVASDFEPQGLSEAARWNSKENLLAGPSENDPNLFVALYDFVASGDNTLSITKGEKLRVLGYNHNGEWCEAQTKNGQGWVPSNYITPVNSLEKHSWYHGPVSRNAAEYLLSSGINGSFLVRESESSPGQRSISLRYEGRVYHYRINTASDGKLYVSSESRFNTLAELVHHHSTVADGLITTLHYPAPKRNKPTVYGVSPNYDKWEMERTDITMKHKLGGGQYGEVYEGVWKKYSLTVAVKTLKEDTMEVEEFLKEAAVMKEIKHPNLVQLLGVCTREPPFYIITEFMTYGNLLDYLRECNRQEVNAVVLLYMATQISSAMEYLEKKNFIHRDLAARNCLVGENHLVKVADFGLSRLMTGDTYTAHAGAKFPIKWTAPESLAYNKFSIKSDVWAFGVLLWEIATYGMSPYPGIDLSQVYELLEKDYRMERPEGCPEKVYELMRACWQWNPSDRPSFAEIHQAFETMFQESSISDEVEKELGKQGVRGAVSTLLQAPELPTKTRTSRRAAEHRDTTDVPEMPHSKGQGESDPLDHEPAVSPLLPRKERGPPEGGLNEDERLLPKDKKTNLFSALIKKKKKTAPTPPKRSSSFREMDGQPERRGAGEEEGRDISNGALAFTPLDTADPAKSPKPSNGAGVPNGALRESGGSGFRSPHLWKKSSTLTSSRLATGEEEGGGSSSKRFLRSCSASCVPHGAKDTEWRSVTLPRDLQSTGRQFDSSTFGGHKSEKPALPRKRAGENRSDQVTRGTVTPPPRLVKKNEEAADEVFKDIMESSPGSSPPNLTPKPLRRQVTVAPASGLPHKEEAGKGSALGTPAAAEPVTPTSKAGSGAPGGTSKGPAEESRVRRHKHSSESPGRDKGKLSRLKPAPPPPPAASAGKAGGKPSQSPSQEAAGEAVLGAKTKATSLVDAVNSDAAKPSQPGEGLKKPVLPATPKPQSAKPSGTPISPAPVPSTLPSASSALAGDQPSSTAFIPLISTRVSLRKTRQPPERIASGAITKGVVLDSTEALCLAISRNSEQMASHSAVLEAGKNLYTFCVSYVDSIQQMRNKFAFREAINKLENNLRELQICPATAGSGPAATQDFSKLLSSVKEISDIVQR
Target sequence (Q13671 whole entry, looked up): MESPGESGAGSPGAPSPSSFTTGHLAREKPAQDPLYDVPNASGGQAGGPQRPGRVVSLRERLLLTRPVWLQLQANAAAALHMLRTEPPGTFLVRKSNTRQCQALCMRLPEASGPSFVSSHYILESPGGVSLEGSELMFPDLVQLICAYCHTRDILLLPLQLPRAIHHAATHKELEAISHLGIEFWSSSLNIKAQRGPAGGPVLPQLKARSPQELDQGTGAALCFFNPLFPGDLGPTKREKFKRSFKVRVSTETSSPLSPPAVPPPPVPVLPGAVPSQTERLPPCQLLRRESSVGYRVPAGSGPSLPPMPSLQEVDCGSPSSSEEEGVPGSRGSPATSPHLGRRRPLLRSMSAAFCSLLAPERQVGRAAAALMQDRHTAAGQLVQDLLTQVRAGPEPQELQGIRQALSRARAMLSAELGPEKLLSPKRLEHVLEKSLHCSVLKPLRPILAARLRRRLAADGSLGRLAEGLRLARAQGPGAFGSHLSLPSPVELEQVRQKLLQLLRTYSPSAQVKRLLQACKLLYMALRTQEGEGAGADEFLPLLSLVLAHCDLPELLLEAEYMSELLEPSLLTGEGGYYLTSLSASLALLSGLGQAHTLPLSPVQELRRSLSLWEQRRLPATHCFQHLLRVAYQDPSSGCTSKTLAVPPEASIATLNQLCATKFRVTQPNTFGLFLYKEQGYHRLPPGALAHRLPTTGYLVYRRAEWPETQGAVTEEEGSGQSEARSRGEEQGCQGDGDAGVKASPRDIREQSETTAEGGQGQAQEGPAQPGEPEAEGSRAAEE
Xi reactivation: X-chromosome reactivation activator | activation, % at 7.58 µM | XiGFP mouse fibroblasts, % GFP-positive cells imaging, 3 d; cells co-treated with 5-aza-dC sensitizer; scaled so ellipticine positive control = 100% | 360,000 tested, 0.055% active | AID 743238;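 active means mean normalized replicate activation at least 10% and every replicate at or above 10%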;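 further: 0% = median of on-plate neutral control wells and 100% = ellipticine 6 µM median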
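assay system = SV40-immortalized XiGFP fibroblast cells, line 68-5-11 | buffer or medium = DMEM plus 5-aza-dC sensitizer | doses = single-point pinned compound dosing | times = 3-day compound exposure, then 15 min fixation at room temperature | benchmarks = positive control ellipticine, 6 µM final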
NadD inh: inhibitors of Staphylococcus aureus NadD | 360,000 tested, 0.78% active | inhibition, % at 20 µM | purified NadD enzyme, colorimetric absorbance read-out; in the data active means inhibition above about 26%
ABHD5 PLIN5 conf: confirmation of human ABHD5-PLIN5 interaction inhibitors | inhibition, % at 4 µM | biochemical ABHD5-PLIN5 interaction, luminescence | shares compounds with ABHD5 PLIN5 PPI | 2,200 tested, 67% active; in the data active means inhibition above about 23%;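 further: 0% = DMSO vehicle wells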
HNF4 counter: HNF4 split-luciferase signal hit, counter-screen. shares compounds with ABHD5 PLIN5 PPI. HNF4 dimerization, luminescence, biochemical. inhibition, % at 4 µM. 2,200 tested, 77% active. AID 651674;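 active means mean inhibition across replicate wells exceeding the computed hit threshold, cut at about 13% in these data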;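 further: light from luciferase halves that rejoin when HNF4 fusion proteins dimerize; 0% = DMSO only wells and the 100% control is not given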
An asterisk follows results filed as active; / = no result given.

SMILES	Rpn11 block	ABHD5 PLIN5 PPI	Rin1-Abl PPI inh	Xi reactivation	NadD inh	ABHD5 PLIN5 conf	HNF4 counter
CS(=O)(=O)c1ncc(Cl)c(C(=O)Nc2ccc(OC(F)F)cc2)n1	-1	75*	0	/	-1	89*	103*
COc1ccc2c3c([nH]c2c1)[C@H](CO)N(Cc1ccccc1)CC31CCN(C(=O)Cc2ccccc2)CC1	/	/	/	0	/	/	/
O=C(COC(=O)Cn1cnc2ccccc21)Nc1cc(S(=O)(=O)N2CCOCC2)ccc1Cl	-4	1	1	0	1	/	/
Cc1ccc(CN2C(=O)C(=O)c3cc(C)ccc32)cc1	-3	30*	-5	0	-2	25*	43*
COc1cccc(CN2CC3(CCN(C(=O)Nc4c(C)noc4C)CC3)c3c([nH]c4cc(OC)ccc34)[C@@H]2CO)c1	/	/	/	0	/	/	/
CCOC(=O)CNc1nnc(SCC(=O)OCC)[nH]c1=O	-4	26*	-2	/	-3	41*	83*
Clc1ccc2nc(-c3ccccc3)c(Cc3ccsc3)n2c1	-11	1	3	/	2	/	/
C/C(CC(=O)NC12CC3CC(CC(C3)C1)C2)=N\NC(=O)Cc1cccs1	-2	2	2	0	1	/	/
O=C(Nc1ccc([N+](=O)[O-])cc1Cl)c1cc(Cl)ccc1O	-1	1	-1	0	7	/	/
CCC(=O)N1[C@@H](CO)[C@H](c2ccccc2)[C@@H]1CNC(=O)CN1CCOCC1	/	/	/	0	/	/	/
C=C1C(=O)O[C@H]2[C@H]1[C@H](OC(=O)/C(C)=C\C)C[C@]1(CO1)[C@@H]1[C@H](OC(C)=O)C=C(C)[C@]21O	-3	25*	5	1	2	46*	40*
O=C(Cn1sc2ccccc2c1=O)Nc1ccccc1	-7	64*	-6	0	-4	81*	116*
CC=Cc1ccc2n(c1=O)C[C@H]1[C@H](CO)[C@@H](C(=O)NC3CCC3)[C@@H]2N1C(=O)c1cnccn1 (mixture of isomers)	/	/	/	0	/	/	/
O=C1C(O)=CC(=C(c2ccccc2)c2ccccc2)c2ccccc21	-1	97*	-2	1	18	18	88*
COc1ccc2c3c(n(C)c2c1)[C@@H](CO)N(C(=O)Cc1ccccc1)CC31CCN(C)CC1	/	/	/	0	/	/	/
COc1cc(C(=O)/C=C/c2cccnc2)c([N+](=O)[O-])cc1OC	-5	47*	1	0	-9	74*	72*
COc1ccc(/C=C2\CCC/C(=C\c3ccc(OC)c(OC)c3OC)C2=O)c(OC)c1OC	9	38*	1	0	-4	10	16*
Cc1ccc(/C=C2/NC(=O)N(Cc3ccccc3)C2=O)o1	/	44*	1	0	11	58*	68*
C[C@@H]1CN([C@H](C)CO)C(=O)Cc2cc(NS(=O)(=O)c3ccccc3)ccc2O[C@@H]1CN(C)C(=O)Nc1ccc2c(c1)OCO2	/	/	/	0	/	/	/
O=C(C[n+]1ccc2ccccc2c1)c1ccccc1	4	1	-1	0	-3	/	/
Cc1ccc(S(=O)(=O)c2c(N)n(Cc3ccco3)c3nc4ccccc4nc23)cc1	4	12	1	/	16	/	/
CN(C)CC1CC/C(=C\c2ccc(O)cc2)C1=O (stereo unspecified)	4	92*	2	0	2	93*	107*
C[C@H]1CN(C)C(=O)c2cccc(N(C)C)c2O[C@H]1CN(C)C	/	/	/	0	/	/	/
C[C@@H]1CCCCO[C@@H](CN(C)Cc2ccccc2)[C@@H](C)CN([C@@H](C)CO)C(=O)c2cc(NC(=O)CCCN(C)C)ccc2O1	/	/	/	0	/	/	/
O=S(=O)(/C(=C\c1ccc(C(F)(F)F)cc1)c1nc2ccccc2[nH]1)c1ccccc1	9	86*	4	/	0	101*	96*
SMILES	Rpn11 block	ABHD5 PLIN5 PPI	Rin1-Abl PPI inh	Xi reactivation	NadD inh	ABHD5 PLIN5 conf	HNF4 counter
CCOC(=O)c1ccc2c(c1)n(CC)c(/C=C/N(C)c1ccccc1)[n+]2CC	1	8	-3	0	2	/	/
CC(C)(C)NC(=O)C(c1ccnc2ccccc12)n1c(=O)c(-c2ccco2)nc2ccccc21 (stereo unspecified)	/	58*	/	0	/	42*	7
C[C@H]1CN(C)C(=O)c2cccnc2O[C@H]1CN(C)S(C)(=O)=O	/	/	/	0	/	/	/
CO[C@@H]1CN(C)C(=O)c2cc(NC(=O)C3CCCC3)ccc2OC[C@@H](C)N(Cc2nccs2)C[C@H]1C	/	/	/	0	/	/	/
Cc1cccc(NC(=O)c2nc[nH]c2C(=O)Nc2cc(Br)ccc2F)c1	-6	-3	-2	/	14	/	/
CCCC#Cc1ccc([C@H]2[C@@H](CO)N3C(=O)CN(C(=O)Nc4ccccc4)C[C@H]23)cc1	/	/	/	1	/	/	/
COc1ccc(NC(=O)/C(N=Nc2cc(S(=O)(=O)Nc3ccc(OC)cc3)ccc2OC)=C(\C)O)cc1	-2	6	3	0	-1	/	/
COc1ccc2c3c(n(C)c2c1)[C@@H](CO)N(C(=O)c1cccnc1)CC31CCN(C)CC1	/	/	/	1	/	/	/
COc1cc(NC(=O)c2c(Cl)cnn2C)c(OC)cc1Cl	-2	0	2	0	-4	/	/
Nc1ccccc1SC(CC(=O)c1ccccc1)c1cccc([N+](=O)[O-])c1 (stereo unspecified)	10	76*	-1	0	2	39*	100*
COc1cccc(C2=NC(C)(C)NC(c3ccccc3O)C2)c1 (stereo unspecified)	7	57*	0	/	8	73*	72*
O=C(CN1C(=O)/C(=C\c2cccc(Br)c2)Oc2ccccc21)NCCCN1CCOCC1	-2	29*	-6	0	-11	17	5
O=C(/C=C/c1cccnc1)c1ccc([N+](=O)[O-])cc1	-8	57*	2	0	-2	89*	94*
CCOC(=O)C(C(=O)OCC)C(Nc1ccc(Br)cc1)c1ccccc1 (stereo unspecified)	4	26*	2	/	14	11	52*
COc1ccc2c3c([nH]c2c1)[C@@H](CO)N(Cc1ccccc1)CC31CN(C(=O)c2cccnc2)C1	/	/	/	0	/	/	/
C#CCOCCOCCOCCNc1nc(N2CCOCC2)nc(N2CCN(C(=O)CCCCCCCCCCNC(=O)[C@@H](CCSC)n3cc(CCO)nn3)CC2)n1	-16	21	1	0	-5	/	/
CCCC(=O)N1CCC2(CC1)CN[C@@H](CO)c1c2c2ccc(OC)cc2n1C	/	/	/	0	/	/	/
Cn1c(-c2ccccc2)c(C(=O)CCl)c2ccccc21	-4	24*	0	0	-4	37*	22*

Compound activity: PubChem BioAssay, several laboratories
